Measured values: ChEMBL document CHEMBL2146464, “Structure-activity relationship study of nitrosopyrimidines acting as antifungal agents” (Bioorg Med Chem, 2012)
Converted amounts (≈) assume the structure as drawn. The source made the active and inactive calls. The rule behind the calls is not given here.

Legend:
[1] = test system: Candida albicans; assay: Antifungal activity against Candida albicans ATCC 10231 assessed as growth inhibition at 3.9 ug/mL after 24 hrs by microplate reader analysis; format: functional; settings: ATCC 10231, 24 h, read-out: GI
Summary of the method: (§1)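 96-well RPMI-1640 wells with compound at final 250–0.98 µg/mL (DMSO ≤1%). Inoculum 100 µL, 1–5 × 10³ CFU/mL, 200 µL final. Each well includes growth (DMSO, no compound) and sterility controls. % inhibition = 100 − (CTW−SCW)/(GCW−SCW) × 100, run in duplicate.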

[2] = test system: Candida albicans; assay: Antifungal activity against Candida albicans ATCC 10231 assessed as growth inhibition at 250 ug/mL after 24 hrs by microplate reader analysis; format: functional; settings: ATCC 10231, 24 h, read-out: GI; summary of the method: as §1
[3] = test system: Candida albicans; assay: Antifungal activity against Candida albicans ATCC 10231 assessed as growth inhibition at 15.6 ug/mL after 24 hrs by microplate reader analysis; format: functional; settings: ATCC 10231, 24 h, read-out: GI; summary of the method: as §1
[4] = test system: Trichophyton rubrum; assay: Fungicidal activity against Trichophyton rubrum CCC 110 after 48 hrs by agar plate dilution method; format: functional; settings: CCC 110, 48 h
Summary of the method: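 Samples from each clear well of the MIC broth microdilution tray were plated onto RPMI-1640 agar buffered with MOPS. That tray had compounds twofold diluted in RPMI (pH 7.0, MOPS) from 250–0.98 µg/mL with inoculum of 1–5 × 10³ CFU/mL, incubated at 28–30 °C for dermatophytes. Plates were incubated at 30 °C and read at 48 h. MFC was taken as the lowest concentration giving total inhibition of visible growth.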

[5] = test system: Candida tropicalis; assay: Fungicidal activity against Candida tropicalis after 48 hrs by agar plate dilution method; format: functional
Summary of the method: (§2)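 MFC: after the microdilution MIC, material from each clear well was plated onto RPMI-1640 agar buffered with MOPS. Plates incubated at 30 °C and read after 48 h. MFC is the lowest concentration giving total inhibition of visible growth.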

[6] = test system: Candida albicans; assay: Antifungal activity against Candida albicans ATCC 10231 assessed as growth inhibition at 7.8 ug/mL after 24 hrs by microplate reader analysis; format: functional; settings: ATCC 10231, 24 h, read-out: GI; summary of the method: as §1
[7] = test system: Trichophyton rubrum; assay: Antifungal activity against Trichophyton rubrum CCC 110 by NCCLS broth microdilution method; format: functional; settings: read-out: MIC100
Summary of the method: (§3)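 MIC by broth microdilution per NCCLS M27-A3/M38-A2 in RPMI-1640 buffered to pH 7.0 with MOPS. Twofold dilutions from 250–0.98 µg/mL, final DMSO ≤1%. Inoculum 1–5 × 10³ CFU/mL. Incubated in a moist dark chamber, 30 °C for Aspergillus and 28–30 °C for dermatophytes. Read visually when control growth allowed. Endpoint is the lowest concentration giving total inhibition of visible growth (MIC100).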

[8] = test system: Nannizzia gypsea; assay: Antifungal activity against Microsporum gypseum CCC 115 by NCCLS broth microdilution method; format: functional; settings: read-out: MIC100; summary of the method: as §3
[9] = test system: Aspergillus fumigatus; assay: Antifungal activity against Aspergillus fumigatus ATCC 26934 at 0.98 to 250 ug/mL by NCCLS broth microdilution method; format: functional, organism-based; summary of the method: as §3
[10] = test system: Candida albicans; assay: Antifungal activity against Candida albicans ATCC 10231 assessed as growth inhibition at 125 ug/mL after 24 hrs by microplate reader analysis; format: functional; settings: ATCC 10231, 24 h, read-out: GI; summary of the method: as §1
[11] = test system: Candida tropicalis; assay: Antifungal activity against Candida tropicalis after 48 hrs by NCCLS broth microdilution method; format: functional; settings: read-out: MIC100
Summary of the method: (§4)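 Yeast MIC by NCCLS M27-A3 broth microdilution in RPMI-1640 buffered to pH 7.0 with MOPS. Twofold dilutions of 250–0.98 µg/mL, final DMSO ≤1%. Inoculum 1–5 × 10³ CFU/mL. Incubated at 30 °C in a moist dark chamber. Read visually at 48 h. MIC100 is the lowest concentration with no visible growth versus drug-free control.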

[12] = test system: Aspergillus flavus; assay: Antifungal activity against Aspergillus flavus ATCC 9170 at 0.98 to 250 ug/mL by NCCLS broth microdilution method; format: functional, organism-based; summary of the method: as §3
[13] = test system: Trichophyton mentagrophytes; assay: Antifungal activity against Trichophyton mentagrophytes ATCC 9972 by NCCLS broth microdilution method; format: functional; settings: read-out: MIC100; summary of the method: as §3
[14] = test system: Cryptococcus neoformans; assay: Antifungal activity against Cryptococcus neoformans ATCC 32264 after 48 hrs by microplate reader analysis; format: functional; settings: ATCC 32264, 48 h
Summary of the method: (§5)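 Microplate growth-inhibition assay in RPMI-1640, compound at final 250–0.98 µg/mL (DMSO ≤1%). Inoculum 1–5 × 10³ CFU/mL. Sterility and DMSO growth controls included. Percent inhibition is computed from blank-corrected OD relative to the growth control, tested in duplicate.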

[15] = Acute toxicity in bony fish assessed as mortality at 35 ug/mL after 96 hrs; settings: actinopterygii; read-out: Activity
Summary of the method: (§6)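 Guppy (Poecilia reticulata) acute static exposure: 10 fish per concentration in 2 L wide-mouthed jars holding the test solution. Compounds were added from […] to give the final concentrations. Dead fish were counted and removed every 24 h, with general condition noted; percentage mortality was scored at 96 h. Two experiments, each in triplicate.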

[16] = test system: Candida tropicalis; assay: Antifungal activity against Candida tropicalis assessed as growth inhibition at 250 ug/mL by microplate reader analysis; format: functional; settings: read-out: GI
[17] = test system: Candida albicans; assay: Antifungal activity against Candida albicans ATCC 10231 assessed as growth inhibition at 62.5 ug/mL after 24 hrs by microplate reader analysis; format: functional; settings: ATCC 10231, 24 h, read-out: GI; summary of the method: as §1
[18] = test system: Cryptococcus neoformans; assay: Antifungal activity against Cryptococcus neoformans ATCC 32264 assessed as growth inhibition at 250 ug/mL after 48 hrs by microplate reader analysis; format: functional; settings: ATCC 32264, 48 h, read-out: GI; summary of the method: as §5
[19] = test system: Candida tropicalis; assay: Antifungal activity against Candida tropicalis assessed as growth inhibition at 7.8 ug/mL by microplate reader analysis; format: functional; settings: read-out: GI
[20] = test system: Candida tropicalis; assay: Antifungal activity against Candida tropicalis assessed as growth inhibition at 125 ug/mL by microplate reader analysis; format: functional; settings: read-out: GI
[21] = test system: Cryptococcus neoformans; assay: Antifungal activity against Cryptococcus neoformans ATCC 32264 assessed as growth inhibition at 15.6 ug/mL after 48 hrs by microplate reader analysis; format: functional; settings: ATCC 32264, 48 h, read-out: GI; summary of the method: as §5
[22] = test system: Nannizzia gypsea; assay: Fungicidal activity against Microsporum gypseum CCC 115 after 48 hrs by agar plate dilution method; format: functional; settings: CCC 115, 48 h; summary of the method: as §2
[23] = test system: Candida tropicalis; assay: Antifungal activity against Candida tropicalis assessed as growth inhibition at 15.6 ug/mL by microplate reader analysis; format: functional; settings: read-out: GI
[24] = test system: Candida tropicalis; assay: Antifungal activity against Candida tropicalis assessed as growth inhibition at 3.9 ug/mL by microplate reader analysis; format: functional; settings: read-out: GI
[25] = test system: Candida tropicalis; assay: Antifungal activity against Candida tropicalis assessed as growth inhibition at 62.5 ug/mL by microplate reader analysis; format: functional; settings: read-out: GI
[26] = test system: Candida albicans; assay: Antifungal activity against Candida albicans ATCC 10231 after 48 hrs by NCCLS broth microdilution method; format: functional; settings: ATCC 10231, 48 h, read-out: MIC100; summary of the method: as §4
[27] = test system: Aspergillus niger; assay: Antifungal activity against Aspergillus niger ATCC 9029 at 0.98 to 250 ug/mL by NCCLS broth microdilution method; format: functional, organism-based; summary of the method: as §3
[28] = test system: Candida tropicalis; assay: Antifungal activity against Candida tropicalis by microplate reader analysis; format: functional
[29] = test system: Cryptococcus neoformans; assay: Antifungal activity against Cryptococcus neoformans ATCC 32264 assessed as growth inhibition at 31.25 ug/mL after 48 hrs by microplate reader analysis; format: functional; settings: ATCC 32264, 48 h, read-out: GI; summary of the method: as §5
[30] = test system: Cryptococcus neoformans; assay: Fungicidal activity against Cryptococcus neoformans ATCC 32264 after 48 hrs by agar plate dilution method; format: functional; settings: ATCC 32264, 48 h; summary of the method: as §2
[31] = test system: Candida albicans; assay: Antifungal activity against Candida albicans ATCC 10231 after 24 hrs by microplate reader analysis; format: functional; settings: ATCC 10231, 24 h; summary of the method: as §1
[32] = test system: Candida albicans; assay: Antifungal activity against Candida albicans ATCC 10231 assessed as growth inhibition at 31.25 ug/mL after 24 hrs by microplate reader analysis; format: functional; settings: ATCC 10231, 24 h, read-out: GI; summary of the method: as §1
[33] = test system: Candida tropicalis; assay: Antifungal activity against Candida tropicalis assessed as growth inhibition at 31.25 ug/mL by microplate reader analysis; format: functional; settings: read-out: GI
[34] = test system: Candida albicans; assay: Fungicidal activity against Candida albicans ATCC 10231 after 48 hrs by agar plate dilution method; format: functional; settings: ATCC 10231, 48 h; summary of the method: as §2
[35] = Acute toxicity in bony fish assessed as mortality at 5 ug/mL after 96 hrs; settings: actinopterygii; read-out: Activity; summary of the method: as §6
[36] = test system: Cryptococcus neoformans; assay: Antifungal activity against Cryptococcus neoformans ATCC 32264 assessed as growth inhibition at 7.8 ug/mL after 48 hrs by microplate reader analysis; format: functional; settings: ATCC 32264, 48 h, read-out: GI; summary of the method: as §5
[37] = test system: Trichophyton mentagrophytes; assay: Fungicidal activity against Trichophyton mentagrophytes ATCC 9972 after 48 hrs by agar plate dilution method; format: functional; settings: ATCC 9972, 48 h; summary of the method: as §2
[38] = test system: Cryptococcus neoformans; assay: Antifungal activity against Cryptococcus neoformans ATCC 32264 after 48 hrs by NCCLS broth microdilution method; format: functional; settings: ATCC 32264, 48 h, read-out: MIC100; summary of the method: as §4
[39] = test system: Cryptococcus neoformans; assay: Antifungal activity against Cryptococcus neoformans ATCC 32264 assessed as growth inhibition at 62.5 ug/mL after 48 hrs by microplate reader analysis; format: functional; settings: ATCC 32264, 48 h, read-out: GI; summary of the method: as §5
[40] = test system: Cryptococcus neoformans; assay: Antifungal activity against Cryptococcus neoformans ATCC 32264 assessed as growth inhibition at 125 ug/mL after 48 hrs by microplate reader analysis; format: functional; settings: ATCC 32264, 48 h, read-out: GI; summary of the method: as §5
[41] = test system: Cryptococcus neoformans; assay: Antifungal activity against Cryptococcus neoformans ATCC 32264 assessed as growth inhibition at 3.9 ug/mL after 48 hrs by microplate reader analysis; format: functional; settings: ATCC 32264, 48 h, read-out: GI; summary of the method: as §5

## COc1nc(N)c(N=O)c(Nc2ccccc2)n1
[1]
  inhibition of growth at 3.9 µg/mL: 4.7%
[2]
  inhibition of growth at 250 µg/mL: 100%
[3]
  inhibition of growth at 15.6 µg/mL: 98.1%
[4]
  MFC: 250 µg/mL (≈ 1020 µM)
[5]
  MFC: 31.2 µg/mL (≈ 127 µM)
[6]
  inhibition of growth at 7.8 µg/mL: 85%
[7]
  MIC: 125 µg/mL (≈ 510 µM)
[8]
  MIC: 62.5 µg/mL (≈ 255 µM)
[9]
  Activity: inactive
[10]
  inhibition of growth at 125 µg/mL: 100%
[11]
  MIC: 31.2 µg/mL (≈ 127 µM)
[12]
  Activity: inactive
[13]
  MIC: 125 µg/mL (≈ 510 µM)
[14]
  MIC50: 1.95 µg/mL (≈ 7.95 µM)
[15]
  mortality at 96 h, 35 ug/mL: 0%
[16]
  inhibition of growth at 250 µg/mL: 100%
[17]
  inhibition of growth at 62.5 µg/mL: 100%
[18]
  inhibition of growth at 250 µg/mL: 100%
[19]
  inhibition of growth at 7.8 µg/mL: 87.2%
[20]
  inhibition of growth at 125 µg/mL: 100%
[21]
  inhibition of growth at 15.6 µg/mL: 100%
[22]
  MFC: 62.5 µg/mL (≈ 255 µM)
[23]
  inhibition of growth at 15.6 µg/mL: 88.2%
[24]
  inhibition of growth at 3.9 µg/mL: 4.1%
[25]
  inhibition of growth at 62.5 µg/mL: 100%
[26]
  MIC: 31.2 µg/mL (≈ 127 µM)
[27]
  Activity: inactive
[28]
  MIC50: 7.8 µg/mL (≈ 31.8 µM)
[29]
  inhibition of growth at 31.25 µg/mL: 100%
[30]
  MFC: 62.5 µg/mL (≈ 255 µM)
[31]
  MIC50: 7.8 µg/mL (≈ 31.8 µM)
[32]
  inhibition of growth at 31.25 µg/mL: 100%
[33]
  inhibition of growth at 31.25 µg/mL: 100%
[34]
  MFC: 31.2 µg/mL (≈ 127 µM)
[35]
  mortality at 96 h, 5 ug/mL: 0%
[36]
  inhibition of growth at 7.8 µg/mL: 91.2%
[37]
  MFC: 250 µg/mL (≈ 1020 µM)
[38]
  MIC: 15.6 µg/mL (≈ 63.6 µM)
[39]
  inhibition of growth at 62.5 µg/mL: 100%
[40]
  inhibition of growth at 125 µg/mL: 100%
[41]
  inhibition of growth at 3.9 µg/mL: 76.2%
